Experimental findings from PMC8116641 (Archives of Virology, 2021) are described below.

Data set [1] can be described thus: Cytotoxicity assay, microtetrazolium test. The data set is classed as cell-based. As to conditions: dog, MDCK cells. In outline:
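MDCK cells were exposed for 48 h at 36°C in 5% CO2 to threefold serial dilutions of test compound in MEM, in triplicate. After two PBS washes, cells were incubated for 1 h with MTT ([…] in PBS). The formazan was dissolved in DMSO and OD was read at 535 nm. OD was plotted against concentration to calculate CC50.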

The subject of data set [2] is influenza A virus A/Puerto Rico/8/34 (H1N1) (PR8 (H1N1)). The experiment in a line: microbe, parasite or virus in culture. The data set is classed as cell-based. As to conditions: for IC50: Influenza A virus, H1N1|PR8, MDCK, read-out: IC50 (50% virus-inhibiting concentration).
The test system of data set [3] is influenza A virus A/California/07/09 (H1N1)pdm09 (Cal (H1N1)pdm09). Nature of the data set: microbe, parasite or virus in culture. In kind it is cell-based. As to conditions: for IC50: read-out: IC50 (50% inhibitory concentration).
Data set [4] relates to influenza A virus A/Aichi/2/68 (H3N2) (Aichi (H3N2)). The experiment in a line: microbe, parasite or virus in culture. The following applies: for IC50: read-out: IC50 (50% inhibitory concentration). In kind it is cell-based.
Data set [5] relates to influenza A viruses (H1, H1pdm09, and H3 subtypes). Nature of the data set: microbe, parasite or virus in culture. The data set is classed as cell-based. As to conditions: read-out: IC50 value (depending on the virus).
The subject of data set [6] is influenza A virus PR8 (H1N1). The data set is classed as cell-based.
Data set [7] concerns the target receptor-binding activity of viral HA of influenza A virus PR8 (H1N1) (Influenza A virus, UniProt P03452). In kind it is biochemical.

Structures are written as SMILES. “Also recorded” adds a separate entry of the source. Like-named read-outs stand apart in the source and are kept apart here.

receptor-binding activity of viral HA of influenza A virus PR8 (H1N1), sequence (P03452 18-343 limits assumed): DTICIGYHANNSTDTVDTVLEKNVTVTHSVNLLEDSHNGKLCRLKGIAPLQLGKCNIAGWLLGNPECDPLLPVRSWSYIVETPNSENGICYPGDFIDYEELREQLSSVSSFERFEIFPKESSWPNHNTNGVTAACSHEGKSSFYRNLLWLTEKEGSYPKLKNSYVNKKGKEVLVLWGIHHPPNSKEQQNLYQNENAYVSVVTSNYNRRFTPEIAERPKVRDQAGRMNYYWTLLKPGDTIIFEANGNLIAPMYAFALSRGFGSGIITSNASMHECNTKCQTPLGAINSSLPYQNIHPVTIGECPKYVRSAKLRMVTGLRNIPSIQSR
receptor-binding activity of viral HA of influenza A virus PR8 (H1N1), sequence (P03452 344-565 limits assumed): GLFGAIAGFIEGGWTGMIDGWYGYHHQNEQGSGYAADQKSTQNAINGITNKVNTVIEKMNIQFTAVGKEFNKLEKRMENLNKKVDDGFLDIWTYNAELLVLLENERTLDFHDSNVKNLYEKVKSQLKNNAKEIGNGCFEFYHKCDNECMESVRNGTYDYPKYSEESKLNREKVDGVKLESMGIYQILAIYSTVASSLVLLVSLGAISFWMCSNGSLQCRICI

For the compound `CC1(C)[C@@H]2CC[C@@]1(C)/C(=N/CC[N+](C)(C)C)C2.[I-]` [compound 6, N,N,N-Trimethyl-2-((E)-((1R,4R)-1,7,7-trimethylbicyclo[2.2.1]heptan-2-ylidene)amino)ethanaminium iodide], the 50% cytotoxic concentration (CC50) – broadly, the concentration at which the toxic effect on the cells reaches its halfway point – at 48 h in data set [1] is greater than 2100 µM. For the same compound, in data set [2], the “SI (selectivity index, CC50/IC50)” value is listed as greater than 18 and the IC50 was determined as 115 ± 10 µM.

With `NC(=O)c1ncn([C@@H]2O[C@H](CO)[C@@H](O)[C@H]2O)n1` [Ribavirin, reference compound], the CC50 at 48 h in data set [1] is greater than 2000 µM. The “SI (selectivity index, CC50/IC50)” value in data set [2] is given as greater than 81; in data set [3], 61; in data set [4], 52. In addition, the IC50 in data set [2] came to 24.6 µM; in data set [3] (Influenza A virus, H1N1, MDCK), 35 ± 4.6 µM; in data set [4] (Influenza A virus, H3N2, MDCK), 41 ± 3.9 µM.

`CC(N)C12CC3CC(CC(C3)C1)C2` (stereo not drawn) [Rimantadine, reference compound] showed a cytotoxic concentration (CC50) at 48 h in data set [1] of 335 ± 27 µM. In data set [2], the “SI (selectivity index, CC50/IC50)” value was determined as 5 and the IC50 was determined as 67 ± 4.9 µM.

Take `CC1(C)[C@H]2CC[C@]1(C)[C@H](OC(=O)C[N+](C)(C)C)C2.[I-]` [10a, N,N,N-Trimethyl-2-oxo-2-((1S,2R,4S)-1,7,7-trimethylbicyclo[2.2.1]heptan-2-yloxy)ethanaminium iodide]: in data set [1], the CC50 at 48 h came out at 1310 ± 126 µM. For the same compound, the “SI (selectivity index, CC50/IC50)” value was 546 in data set [2], 78 in data set [3] and 142 in data set [4]. The IC50 in data set [2] is 2.4 ± 0.4 µM; in data set [3] (Influenza A virus, H1N1, MDCK), 16.9 µM; in data set [3] it was 16.8 ± 3.1 µM; in data set [4], 9.2 ± 1.3 µM; in data set [5], 2.4 to 16.8 µM. Besides, in data set [6], the “Infectious activity of the virus when compound is added late” value is “not statistically different from the control values”. Besides, the “Time of addition at which the compound is most effective” value in data set [6] is listed as “most effective when added at the early stages of the viral life cycle; also recorded: most effective when added within 0–2 hours after infection”. For the same compound, the “Effect on hemagglutination titer of the virus” value in data set [7] is recorded as “did not change this value”.

In data set [1], `CC[N+](C)(CC)CC(=O)O[C@H]1C[C@@H]2CC[C@@]1(C)C2(C)C.[I-]` [11a, N,N-Diethyl-N-methyl-2-oxo-2-((1S,2S,4S)-1,7,7-trimethylbicyclo[2.2.1]heptan-2-yloxy)ethanaminium iodide] had a 50% cytotoxic concentration (CC50) at 48 h of 850 ± 38 µM. Further, in data set [2], the “SI (selectivity index, CC50/IC50)” value is on record as 3 and the IC50 was found to be 316 ± 40 µM.

In turn, `CC1(C)[C@H]2CC[C@]1(C)[C@H](OC(=O)CCC[N+](C)(C)C)C2` [10c, N,N,N-Trimethyl-4-oxo-4-((1S,2R,4S)-1,7,7-trimethylbicyclo[2.2.1]heptan-2-yloxy)butan-1-aminium iodide] yielded a CC50 at 48 h in data set [1] of 264 ± 15 µM. The IC50 in data set [2] is greater than 117 µM.

`CC[N+](C)(CC)CCC(=O)O[C@H]1C[C@@H]2CC[C@@]1(C)C2(C)C` [11b, N,N-Diethyl-N-methyl-3-oxo-3-((1S,2S,4S)-1,7,7-trimethylbicyclo[2.2.1]heptan-2-yloxy)propan-1-aminium iodide] showed a CC50 at 48 h in data set [1] of 69 ± 6 µM. The IC50 in data set [2] was greater than 37 µM.

In data set [1], `NC12CC3CC(CC(C3)C1)C2` [Amantadine, reference compound] returned a CC50 at 48 h of 284 ± 21 µM. In addition, in data set [2], the “SI (selectivity index, CC50/IC50)” value was determined as 4 and the IC50 is 64.2 ± 4.7 µM.

For the compound `CC(N)C1C[C@@H]2CC[C@H]1C2` (stereo partly drawn) [Deitiforine, reference compound], the CC50 at 48 h in data set [1] is 1270 ± 81 µM.

On to `CC1(C)[C@@H]2CC[C@@]1(C)/C(=N/CCC[N+](C)(C)C)C2.[I-]` [compound 7, N,N,N-Trimethyl-3-((E)-((1R,4R)-1,7,7-trimethylbicyclo[2.2.1]heptan-2-ylidene)amino)propan-1-aminium iodide], for which, in data set [1], the CC50 at 48 h is greater than 1990 µM. Moreover, in data set [2], the “SI (selectivity index, CC50/IC50)” value is given as greater than 14 and the IC50 was 144 ± 12 µM.
